# Reference: ChEMBL document CHEMBL4842312, “Phenoxazine nucleoside derivatives with a multiple activity against RNA and DNA viruses” (Eur J Med Chem, 2021)
# What was measured:
# Vero = assay: Cytotoxicity in African green monkey Vero cells assessed as reduction in cell viability measured after 5 days by resazurin dye based assay; conditions: chlorocebus sabaeus, vero, 120 h; time 5 day
# Summary of the method: (§1)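 Cells (about 10⁵/well, 5% FBS) were added to two-fold compound dilutions (eight concentrations from 100 μM; DMSO control) and held 5 days at 36.5 °C in CO2. Medium was then replaced with resazurin (25 μg/mL) for 4 h and stopped with SDS. Fluorescence was read at Ex 525 / Em 580–640 nm, with background wells without resazurin subtracted. Done in two replicates; CC50 calculated.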
# SARS-CoV-2 = assay: Antiviral activity against SARS COV-2 infected in monkey vero cells assessed as reduction in virus-induced cytopathic effect preincubated with virus for 1 hr followed by cell infection and measured after 5 days by microscopic analysis; format: functional, organism-based; conditions: Severe acute respiratory syndrome coronavirus 2, Vero
# [1] = test system: Respiratory syncytial virus; assay: Antiviral activity against Respiratory syncytial virus assessed as reduction in virus-induced cytopathic effect by MTS assay; format: functional, organism-based; conditions: human respiratory syncytial virus
# HEp-2 = assay: Cytotoxicity in human Hep2 cells assessed as reduction in cell viability measured after 3 days by beckman coulter counting method; format: functional; conditions: HEp-2, 72 h, time 3 day
# Summary of the method: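 Hep2 cells seeded at 5 × 10³ cells/well and allowed to grow 24 h, then exposed to compound dilutions starting at 100 μM for 3 days at 37 °C. Cell number measured by Coulter counter.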
# Human betaherpesvirus 5 [2] = assay: Antiviral activity against Human cytomegalovirus AD169; format: functional, organism-based; conditions: Human betaherpesvirus 5, AD169
# Summary of the method: (§2)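 Confluent HEL cultures received 100 CCID50 or 20 PFU of virus, with 2 h adsorption before inoculum removal. Cells were then incubated with compound from 100 μM downward. Cytopathicity or plaques were scored once untreated infected controls reached completion.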
# Human alphaherpesvirus 3 [3] = assay: Antiviral activity against thymidine kinase deficient Varicella zoster virus; format: functional, organism-based; summary of the method: as §2
# Human alphaherpesvirus 3 [4] = assay: Antiviral activity against thymidine kinase positive Varicella zoster virus; format: functional, organism-based; summary of the method: as §2
# Human betaherpesvirus 5 [5] = assay: Antiviral activity against Human cytomegalovirus Davis; format: functional, organism-based; conditions: Human betaherpesvirus 5, Davis; summary of the method: as §2
# MDCK = assay: Cytotoxicity in dog MDCK cells assessed as reduction in cell viability measured after 3 days by beckman coulter counting method; format: cell-based, Canis lupus familiaris; conditions: mdck, 72 h, time 3 day
# Summary of the method: (§3)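 Cells were seeded at 5 × 10³/well, grown 24 h, then exposed to compound from 100 μM downward for 3 days at 37 °C. Cell number was counted with a Coulter counter.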
# HEL = assay: Cytotoxicity against human HEL cells assessed as reduction in cell viability measured after 3 days by beckman coulter counting method; format: cell-based; conditions: 72 h, time 3 day; summary of the method: as §3
# Influenza A virus = assay: Antiviral activity against Influenza A virus (H1N1) infected in MDCK cells assessed as reduction in cytopathic effect preincubated with cells for 1 hrs followed by viral addition and measured after 24 hrs by Reed-Muench method; format: functional, organism-based
# Summary of the method: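 MDCK monolayers were pre-incubated 1 h at 37 °C with 3-fold compound dilutions (from 2 mg/mL DMSO stock), then infected at MOI 1 for 24 h. Supernatant yield was titrated by 10-fold dilutions on fresh MDCK for 72 h. Titre was read by hemagglutination with 1% chicken erythrocytes and calculated by Reed-Muench as TID50 per 100 μL.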
# [6] = Selectivity index, ratio of CC50 for pig PEK cells to EC50 for Antiviral activity against Omsk hemorrhagic fever virus infected in pig PEK cells; format: toxicity, cell-based; conditions: read-out: Ratio CC50/EC50
# [7] = Cytotoxicity in pig PEK cells assessed as reduction in cell viability measured after 5 days by resazurin dye based assay; design: species or system Sus scrofa, Kidney; conditions: 120 h, time 5 day; summary of the method: as §1
# [8] = test system: Tick-borne encephalitis virus; assay: Antiviral activity against Tick-borne encephalitis virus infected in pig PEK cells assessed as reduction in virus plaque formation preincubated with virus for 1 hr followed by cell infection and measured after 1 hr by crystal violet staining based assay; format: functional, organism-based
# [9] = Selectivity index, ratio of CC50 for African green monkey Vero cells to EC50 for Antiviral activity against Chikungunya virus infected in African green monkey Vero cells; format: toxicity; conditions: read-out: Ratio CC50/EC50
# Powassan virus = assay: Antiviral activity against Powassan virus infected in pig PEK cells assessed as reduction in virus plaque formation preincubated with virus for 1 hr followed by cell infection and measured after 1 hr by crystal violet staining based assay; format: functional, organism-based
# [10] = Selectivity index, ratio of CC50 for pig PEK cells to EC50 for Antiviral activity against Tick-borne virus encephalitis infected in pig PEK cells; format: toxicity, cell-based; conditions: read-out: Ratio CC50/EC50
# [11] = test system: Omsk hemorrhagic fever virus; assay: Antiviral activity against Omsk hemorrhagic fever virus infected in pig PEK cells assessed as reduction in virus plaque formation preincubated with virus for 1 hr followed by cell infection and measured after 1 hr by crystal violet staining based assay; format: functional, organism-based
# Chikungunya virus = assay: Antiviral activity against Chikungunya virus infected in African green monkey Vero cells assessed as reduction in virus plaque formation preincubated with virus for 1 hr followed by cell infection and measured after 1 hr by crystal violet staining based assay; format: functional, organism-based
# [12] = Selectivity index, ratio of CC50 for human HEL cells to EC50 for antiviral activity against thymidine kinase positive Varicella zoster virus; format: toxicity; conditions: read-out: Ratio CC50/EC50
# [13] = Selectivity index, ratio of CC50 for pig PEK cells to EC50 for Antiviral activity against Powassan virus infected in pig PEK cells; format: toxicity, cell-based; conditions: read-out: Ratio CC50/EC50
SMILES,CC50 (Vero) [µM],EC50 (SARS-CoV-2) [µM],EC50 [1] [µM],CC50 (HEp-2) [µM],EC50 (Human betaherpesvirus 5 [2]) [µM],EC50 (Human alphaherpesvirus 3 [3]) [µM],EC50 (Human alphaherpesvirus 3 [4]) [µM],EC50 (Human betaherpesvirus 5 [5]) [µM],CC50 (MDCK) [µM],CC50 (HEL) [µM],EC50 (Influenza A virus) [µM],further results
COc1ccc(C(OC[C@H]2O[C@@H](n3cc4c(nc3=O)Nc3ccccc3O4)[C@H](O)[C@@H]2O)(c2ccccc2)c2ccc(OC)cc2)cc1,15.9,11.5,–,–,–,–,–,–,–,–,–,–
O=c1nc2c(cn1[C@@H]1O[C@H](CO)[C@@H](O)[C@H]1O)Oc1ccccc1N2,> 100,> 100,–,–,–,–,–,–,–,–,–,–
COc1ccc(C(OC[C@H]2O[C@@H](n3cc4c(nc3=O)Nc3c(OCCN)cccc3O4)[C@H](O)[C@@H]2O)(c2ccccc2)c2ccc(OC)cc2)cc1,> 100,> 100,–,–,–,–,–,–,–,–,–,–
NC(=O)c1ncn([C@@H]2O[C@H](CO)[C@@H](O)[C@H]2O)n1 [RIBAVIRIN],–,–,2,250,–,–,–,–,–,–,–,–
COc1ccc(C(OC[C@H]2O[C@@H](n3cc4c(nc3=O)Nc3c(OCCN)cccc3O4)C[C@@H]2O)(c2ccccc2)c2ccc(OC)cc2)cc1,> 100,> 100,–,–,–,–,–,–,–,–,–,–
CCCCCCCCCOc1ccc2c(c1)Nc1nc(=O)n(COCCO)cc1O2,–,> 100,–,–,> 100,> 100,> 100,> 100,> 100,> 100,> 100,–
O=c1nc2c(cn1COCCO)Oc1ccccc1N2,> 100,> 100,> 100,> 100,> 100,> 100,> 100,> 100,> 100,> 100,25,selectivity ratio [6]: > 13; CC50 [7]: > 100 µM; EC50 [8]: 23.6 µM; selectivity ratio [9]: > 3; EC50 (Powassan virus): > 50 µM; selectivity ratio [10]: > 4; EC50 [11]: 7.2 µM; EC50 (Chikungunya virus): 28 µM
CCCCCCCCOc1ccc2c(c1)N(C)c1nc(=O)n([C@H]3C[C@H](O)[C@@H](CO)O3)cc1O2,> 100,> 100,> 100,> 100,> 100,> 100,8.7,> 100,> 100,> 100,104,selectivity ratio [12]: 74; CC50 [7]: > 100 µM; EC50 [8]: 22 µM; selectivity ratio [13]: > 7; selectivity ratio [9]: > 4; EC50 (Powassan virus): 13.3 µM; selectivity ratio [10]: > 4; EC50 (Chikungunya virus): 23.8 µM
O=c1nc(NO)ccn1[C@@H]1O[C@H](CO)[C@@H](O)[C@H]1O [N-HYDROXYCYTIDINE],> 100,7.4,–,–,–,–,–,–,–,–,–,–
CN1c2ccccc2Oc2cn([C@H]3C[C@H](O)[C@@H](CO)O3)c(=O)nc21,> 100,> 100,> 100,> 100,> 100,> 100,> 100,> 100,> 100,> 100,–,CC50 [7]: > 100 µM; EC50 [8]: 40 µM; EC50 (Powassan virus): > 50 µM; EC50 (Chikungunya virus): > 50 µM
CCC(CC)O[C@@H]1C=C(C(=O)O)C[C@H](N)[C@H]1NC(C)=O [OSELTAMIVIR CARBOXYLATE],–,–,–,–,–,–,–,–,> 100,–,2.9,–
NCCOc1cccc2c1Nc1nc(=O)n([C@@H]3O[C@H](CO)[C@@H](O)[C@H]3O)cc1O2,2.92,2.52,–,–,–,–,–,–,–,–,–,–
NOCN1c2ccccc2Oc2cn([C@H]3C[C@H](O)[C@@H](CO)O3)c(=O)nc21,> 100,> 100,–,–,–,–,–,–,–,–,–,–
